Experimental data of several laboratories.
BCHE: Cholinesterase (BCHE, Equus caballus, UniProt P81908)
SLC6A4: Sodium-dependent serotonin transporter (SLC6A4, Homo sapiens, UniProt P31645)

I/C=C/CN1CCN(CCc2ccc3c(c2)CCO3)CC1 — IC50 (Sigma non-opioid intracellular receptor 1 (Sigmar1, Mus musculus, UniProt O55242); ligand displacement; radioligand; cell membranes): 0.00068 µM
CC=C1[C@H]2C=C(C)C[C@]1(N(C)C)c1ccc(=O)n(C)c1C2 — IC50 (BCHE; enzyme activity; inhibitor; Ellman): 259 µM
Clc1ccc2c(C3=CCN(CC[C@@H]4CNc5ccccc54)CC3)c[nH]c2c1 — IC50 (SLC6A4; ligand displacement; radioligand; cell membranes): 0.205 µM
CC=C1[C@H]2C=C(C)C[C@]1(N)c1cc(I)c(=O)[nH]c1C2 — IC50 (BCHE; enzyme activity; inhibitor; Ellman): 325 µM
O=C(CNC(=S)NN=Cc1ccc([N+](=O)[O-])cc1)c1ccc([N+](=O)[O-])cc1 — IC50 (BCHE; enzyme activity; inhibitor; Ellman): 326 µM
COC(=O)[C@H](CCC(=O)Nc1cccc2c1ccn2Cc1cccc(C(N)=O)c1)NC(=O)OCc1ccccc1 — IC50 (NAD-dependent protein deacetylase sirtuin-3, mitochondrial (SIRT3, Homo sapiens, UniProt Q9NTG7); enzyme activity; inhibitor): 3.6 µM
O=P(O)(O)Oc1ccccc1OP(=O)(O)O — IC50 (Signal transducer and activator of transcription 5A, SH2 (Homo sapiens, UniProt P42229); ligand displacement; FP): 69 µM
CC=C1[C@H]2C=C(C)C[C@]1(N)c1cc(OCC)c(=O)[nH]c1C2 — IC50 (BCHE; enzyme activity; inhibitor; Ellman): 253 µM
NC(=O)NO — IC50 (Urease (Canavalia ensiformis, UniProt P07374); enzyme activity; inhibitor): 7.42 µM
CC=C1[C@H]2C=C(C)C[C@]1(N)c1cc(C#N)c(=O)[nH]c1C2 — IC50 (BCHE; enzyme activity; inhibitor; Ellman): 1050 µM
Clc1ccc2c(C3CCN(CCc4c[nH]c5ccccc45)CC3)c[nH]c2c1 — IC50 (SLC6A4; ligand displacement; radioligand; cell membranes): 0.0021 µM
C#CCNc1nc(NCCCCC2CCN(Cc3ccccc3)CC2)c(C#N)c(-c2ccccc2)c1C#N — IC50 (BCHE; enzyme activity; inhibitor; Ellman): 0.61 µM
C[C@H](N)Cn1ncc2ccc3c(c21)CCCO3 — IC50 (D(1A) dopamine receptor (DRD1, Homo sapiens, UniProt P21728); ligand displacement; radioligand): 138 µM
